Results on one compound are retold here after ChEMBL document CHEMBL1157968, “Chemical and cytotoxic constituents from the leaves of Cinnamomum kotoense” (2006).

Assay type in all cases: functional
In assay [1] the test system is HeLa. The assay can be described thus: Cell cycle arrest in human HeLa cells pretreated with 100 uM Boc-Asp(OMe)-fmk for 1 hr assessed as G1 phase accumulation at 100 uM after 24 hrs by FACS. The essentials: (§1)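 HeLa cells pretreated for 1 h with the listed agent (10 mM GSH ethyl ester, 10 µM dexamethasone, 10 µM pifithrin, 100 µM Boc-Asp(OMe)-fmk or 5 µM cyclosporin A), then given 100 µM compound for 24 h. Cells fixed in PBS-MeOH, stained with PI/RNase and analysed by flow cytometry for DNA content. At least three experiments, one representative shown.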

The subject of assay [2] is HeLa. The assay can be described thus: Induction of apoptosis in human HeLa cells assessed as increase p53 expression at 100 uM after 24 hrs by FACS. In outline:
(§2)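 HeLa seeded at 5 × 10^5 cells/dish 48 h before, in DMEM with 10% FCS; medium renewed at 60% confluence, then 100 µM agent (0.1% DMSO final) for 0–24 h. Pooled floating and adherent cells fixed in 1% paraformaldehyde (15 min, 4 °C), permeabilized in 70% EtOH (30 min, 4 °C), then FITC-conjugated mouse anti-p53 mAb (1 h, 37 °C), PI/RNase counterstain; flow cytometry, % p53-positive cells; ≥3 experiments.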
On the technique in general: In flow cytometry, cells or beads pass a laser one at a time.

Assay [3] relates to HeLa. The assay can be described thus: Induction of apoptosis in human HeLa cells assessed as increase caspase 3/7 activities at 100 uM after 12 hrs by FACS relative to control. In outline: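 After 3–24 h exposure at 100 µM, HeLa cells were trypsinized. 1 × 10^6 cells in DMEM were mixed 1:1 with Z-DEVD-R110 substrate reagent and incubated 1 h at 37 °C, then washed. Released R110 read per cell by flow cytometry (ex 488/em 520 nm) and expressed as fold over untreated cells. At least three runs.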

Assay [4] deals with HeLa. The experiment in a line: Induction of apoptosis in human HeLa cells assessed as increase in intracellular hydrogen peroxide level at 100 uM after 24 hrs by FACS relative to untreated control. The essentials:
(§3)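 HeLa cells at 80% confluence were refed and exposed to 100 µM for 1, 3 or 24 h. They were loaded with 10 µM DCFH-DA for 30 min in the dark, trypsinized and resuspended in PBS. DCF fluorescence was measured by flow cytometry and expressed as fold versus untreated cells. At least three experiments.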

The test system of assay [5] is HeLa. The experiment in a line: Induction of apoptosis in human HeLa cells assessed as increase in intracellular glutathione-depleted cell population at 50 uM after 24 hrs by FACS. In outline:
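HeLa cells at 80% confluence got fresh medium and were exposed for 24 h. Adherent and floating cells were pooled, adjusted to (1-2) × 10^6/mL and stained with 25 µM CMF-DA for 30 min at 37 °C. After washing, flow cytometry scored the percentage of GSH-negative cells. At least three experiments.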

For assay [6], the system named is HeLa. The experiment in a line: Cell cycle arrest in human HeLa cells assessed as S phase accumulation at 100 uM after 24 hrs by FACS. In outline:
(§4)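 HeLa cells seeded 5 × 10^5 per dish 48 h ahead in DMEM with 10% FCS, then exposed to compound for 24 h (DMSO 0.1% final). Adherent and floating cells pooled, fixed in PBS-MeOH (1:2) at 4 °C for at least 18 h, and stained with PI (50 µg/mL) plus RNase A for 30 min at room temperature. Flow cytometry at 488 nm excitation, doublets gated out; phase percentages taken from DNA histograms.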

For assay [7], the system named is HeLa. The experiment in a line: Cell cycle arrest in human HeLa cells pretreated with 5 uM cyclosporin A for 1 hr assessed as G2/M phase accumulation at 100 uM after 24 hrs by FACS. In outline: as §1
The subject of assay [8] is HeLa. The assay can be described thus: Induction of apoptosis in human HeLa cells assessed as number of cells with decreased mitochondrial membrane potential at 100 uM after 1 hr by measuring rhodamine 123 fluorescence intensity. On the set-up: scale not given: the % may be the effect or the level left. The essentials: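 Cells in DMEM/10% FCS, medium renewed at 80% confluence, then 100 µM agent (0.1% DMSO final) for 1–24 h. Stained with 5 µM rhodamine 123 for 30 min in the dark, washed, trypsinized and resuspended in PBS; flow cytometry, percentage of cells with weak rhodamine 123 staining (reduced ΔΨm); at least three experiments, representative shown.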

Assay [9] has as its system HeLa. The experiment in a line: Induction of apoptosis in human HeLa cells assessed as increase p53 expression at 100 uM after 3 hrs by FACS. The essentials:
as §2

Assay [10] has as its system HeLa. The experiment in a line: Cell cycle arrest in human HeLa cells assessed as G2/M phase accumulation at 25 after 24 hrs by FACS. In outline: as §4
The test system of assay [11] is HeLa. The experiment in a line: Cell cycle arrest in human HeLa cells pretreated with 10 uM Dexamethasone for 1 hr assessed as S phase accumulation at 100 uM after 24 hrs by FACS. In outline:
as §1

Assay [12] relates to HeLa. The assay can be described thus: Cell cycle arrest in human HeLa cells assessed as subG1 phase accumulation at 100 uM after 24 hrs by FACS. In outline: as §4
The test system of assay [13] is HeLa. The experiment in a line: Cell cycle arrest in human HeLa cells pretreated with 100 uM Boc-Asp(OMe)-fmk for 1 hr assessed as S phase accumulation at 100 uM after 24 hrs by FACS. In outline:
as §1

The subject of assay [14] is HeLa. The experiment in a line: Cell cycle arrest in human HeLa cells pretreated with 10 mM glutathione ethyl ester for 1 hr assessed as G1 phase accumulation at 100 uM after 24 hrs by FACS. In outline:
as §1

In assay [15] the test system is HeLa. The experiment in a line: Induction of apoptosis in human HeLa cells assessed as increase in intracellular peroxide level at 100 uM after 24 hrs by FACS relative to untreated control. The essentials:
as §3

The subject of assay [16] is HeLa. The experiment in a line: Cell cycle arrest in human HeLa cells pretreated with 10 uM pifithrin-alpha for 1 hr assessed as G1 phase accumulation at 100 uM after 24 hrs by FACS. The essentials: as §1
Assay [17] relates to HeLa. The assay can be described thus: Cell cycle arrest in human HeLa cells pretreated with 10 mM glutathione ethyl ester for 1 hr assessed as G2/M phase accumulation at 100 uM after 24 hrs by FACS. The essentials:
as §1

The subject of assay [18] is HeLa. The experiment in a line: Cell cycle arrest in human HeLa cells pretreated with 10 uM pifithrin-alpha for 1 hr assessed as G2/M phase accumulation at 100 uM after 24 hrs by FACS. In outline: as §1

Consider `CCCCCCCCCCCCC/C=C(/C(=O)OC)[C@@H](O)C(C)=O` [SECOKOTOMOLIDE A], for which the Activity in assay [1] is 60.6%; in assay [2], 28.8%; in assay [5], 92%; in assay [6] it was 28.7%; in assay [7], 38.2%; in assay [8] it was 1.4%. Moreover, the Activity in [9] amounted to 0.5%; in [10], 28.7%; in assay [11], 33.8%; in assay [12] it was 75%; in [13], 13.6%; in assay [14] it was 80%. For the same compound, the Activity in assay [16] came to 51.3%; in assay [17], 11.6%; in [18] it was 0%. Moreover, the “fold change (FC)” value was found to be 4.6 in assay [3], 3.9 in assay [4] and 3.9 in assay [15].
